This passage reports Activity and Ratio results from ChEMBL document CHEMBL2029280, “3-fluoro- and 3,3-difluoro-3,4-dideoxy-KRN7000 analogues as new potent immunostimulator agents: total synthesis and biological evaluation in human invariant natural killer T cells and mice” (2012).

SMILES strings stand for the structures. Active and inactive are the calls of the source. The calls are words filed in the database; no cut-off is given here.

In assay [1] the test system is MAD11. Briefly: Activation of Hela cell expressing human CD1D-TCR in human MAD11 cells assessed as TH1-mediated IFN-gamma secretion after 6 hrs by ELISA relative to KRN7000. The assay is classed as cell-based. The gist of the method: (§1)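 APCs (hCD1d-transduced HeLa or Namalwa) plated 30000/well, loaded overnight at 37 °C with glycolipid titration in DMSO, washed twice. Vα24/Vβ11-sorted human iNKT line (15000 cells, no IL-2) added for 6 h at 37 °C. Supernatant IFN-γ measured by ELISA. No-glycolipid background subtracted. Mean of triplicates, SD shown. KRN7000 reference; untransduced APCs as negative control.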
For orientation: In an ELISA, binding on a coated surface is turned into a signal by an enzyme label.

The test system of assay [2] is MAD11. Briefly: Activation of Hela cell expressing human CD1D-TCR in human MAD11 cells assessed as TH2-mediated IL-13 secretion after 48 hrs by ELISA relative to KRN7000. It counts as functional, cell-based. The gist of the method: (§2)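 The hCD1d-transduced HeLa or Namalwa presenting cells were plated at 7500/well and pulsed overnight at 37 °C with increasing glycolipid concentrations in DMSO, then washed. 15000 sorted human iNKT cells were added without IL-2 for 48 h at 37 °C. IL-13 in supernatant was measured by ELISA, minus background without glycolipid. Triplicate mean ± SD, with KRN7000 as reference.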

The test system of assay [3] is Namalwa. Briefly: Activation of Namalwa cell expressing CD1D-TCR in human MAD11 cells assessed as TH1-mediated TNFalpha secretion after 6 hrs relative to control. It counts as cell-based. The gist of the method:
(§3)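 Human CD1d-transduced HeLa or Namalwa cells, 30000/well, incubated overnight at 37 °C with graded glycolipid (DMSO), washed twice, then cocultured 6 h at 37 °C with 15000 Vα24+/Vβ11+ human iNKT cells in RPMI without IL-2. TNF-α in cell-free supernatant measured by WEHI 164 cytotoxicity (MTT). No-glycolipid background subtracted. Mean of triplicates; at least 3 experiments.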

The test system of assay [4] is MAD11. In words: Activation of Hela cell expressing human CD1D-TCR in human MAD11 cells assessed as TH1-mediated TNFalpha secretion after 6 hrs relative to control. The assay is classed as cell-based. In outline: as §3
Assay [5] deals with Namalwa. In words: Activation of Namalwa cell expressing CD1D-TCR in human MAD11 cells assessed as TH2-mediated IL-13 secretion after 48 hrs by ELISA relative to KRN7000. It counts as functional, cell-based. The gist of the method:
as §2

The test system of assay [6] is Namalwa. In words: Activation of Namalwa cell expressing CD1D-TCR in human MAD11 cells assessed as TH1-mediated IFN-gamma secretion after 6 hrs by ELISA relative to KRN7000. It counts as cell-based. The gist of the method:
as §1

Assay [7] has as its system Mus musculus. Briefly: Induction of CD1D-TCR-dependent NKT cell activation in C57BL/6J mouse assessed as TNF-alpha production at 100 ug/kg, ip relative to KRN7000. The assay is classed as functional. In outline: (§4)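 Female C57BL/6J mice, 6–8 weeks old, given 100 μg/kg glycolipid ip in 0.1 mL of 10% DMSO in 0.9% NaCl. Sera collected at several time points after injection; six mice per time point. Serum IFN-γ, IL-4 and TNF-α measured by ELISA. Time courses compared as area under the curve against KRN7000.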

For assay [8], the system named is Mus musculus. Briefly: Induction of CD1D-TCR-dependent NKT cell activation in C57BL/6J mouse assessed as IL-4 production at 100 ug/kg, ip relative to KRN7000. The assay is classed as functional. In outline:
as §4

Assay [9] deals with Mus musculus. In words: Induction of CD1D-TCR-dependent NKT cell activation in C57BL/6J mouse assessed as ratio of IFNgamma/IL-4 production at 100 ug/kg, ip relative to KRN7000. The assay is classed as functional. The gist of the method:
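Female C57BL/6J mice, 6–8 weeks old, received 100 μg/kg ip in 0.1 mL of 10% DMSO/0.9% NaCl. Serial serum samples were taken, six mice per time point. IFN-γ and IL-4 were measured by ELISA, and the ratio of AUC IFN-γ to AUC IL-4 was computed.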

Assay [10] deals with Mus musculus. Briefly: Induction of CD1D-TCR-dependent NKT cell activation in C57BL/6J mouse assessed as IFN-gamma production at 100 ug/kg, ip measured after 8 hrs relative to KRN7000. It counts as functional. The gist of the method:
as §4

For assay [11], the system named is Mus musculus. In words: Induction of CD1D-TCR-dependent NKT cell activation in C57BL/6J mouse assessed as IFN-gamma production at 100 ug/kg, ip relative to KRN7000. It counts as functional. In outline:
as §4

Consider `CCCCCCCCCCCCCCCCCCCCCCCCCC(=O)N[C@@H](CO[C@H]1O[C@H](CO)[C@H](O)[C@H](O)[C@H]1O)[C@H](O)[C@H](O)CCCCCCCCCCCCCC`, for which the outcome with MAD11 [1], with MAD11 [2], in the assay on Namalwa [3], in the assay on MAD11 [4], in the assay with Namalwa [5] and in the assay with Namalwa [6] was Active.

Take `CCCCCCCCCCCCCCCCCCCCCCCCCC(=O)N[C@@H](CO[C@H]1O[C@H](CO)[C@H](O)[C@H](O)[C@H]1O)[C@H](F)CCCCCCCCCCCCCC`: the results for the Activity in the assay with Mus musculus [7] and in the assay on Mus musculus [10] were 23% and 30%, respectively. The Ratio in the assay with Mus musculus [8] amounted to 0.35; in the assay on Mus musculus [9], 0.78. Further, the outcome in the assay on MAD11 [1], in the assay on MAD11 [2], in the assay on Namalwa [3], in the assay with MAD11 [4], with Namalwa [5] and in the assay on Namalwa [6] was Active.

Consider `CCCCCCCCCCCCCCCCCCCCCCCCCC(=O)N[C@@H](CO[C@H]1O[C@H](CO)[C@H](O)[C@H](O)[C@H]1O)C(F)(F)CCCCCCCCCCCCCCC`, for which, in the assay with Mus musculus [7], the Activity was 32%. Besides, the Ratio in the assay with Mus musculus [8] was found to be 0.35; in the assay on Mus musculus [9] it was 1.31. The result in the assay with MAD11 [1], in the assay on MAD11 [2], with Namalwa [3], with MAD11 [4], with Mus musculus [10] and with Namalwa [5] was Active. The outcome in the assay with Namalwa [6] was Active.

Consider `CCCCCCCCCCCCCCCCCCCCCCCCCC(=O)N[C@H](CCCCCCCCCCCCCCC)CO[C@H]1O[C@H](CO)[C@H](O)[C@H](O)[C@H]1O`, for which the values for the Activity in the assay with Mus musculus [7] and in the assay on Mus musculus [11] were 40% and 70%, respectively. Besides, the results for the Ratio in the assay with Mus musculus [8] and in the assay with Mus musculus [9] were 0.35 and 1.86, respectively. In addition, the result in the assay with MAD11 [1], in the assay on MAD11 [2], in the assay with Namalwa [3], in the assay with MAD11 [4], with Namalwa [5] and in the assay on Namalwa [6] was Active.
